Measured values published in ChEMBL document CHEMBL4028890, “A Positive Allosteric Modulator of the Serotonin 5-HT2C Receptor for Obesity” (J Med Chem, 2017).
pEC50: −log10 of the molar value. Values belong to the compound of their own block, whether it stands above or below them. The source made the active and inactive calls. The rule behind the calls is not given here.

Assays:
[1] = target: T1, 5-hydroxytryptamine receptor 2C (Homo sapiens) (UniProt P28335); assay: Positive allosteric modulation of human 5-HT2C receptor expressed in human HeLa-K1 cells assessed as potentiation of 5-HT-induced inositol monophosphate release at 10 uM after 20 mins by HTRF assay relative to control; type: functional, cell-based
T1 sequence (whole entry): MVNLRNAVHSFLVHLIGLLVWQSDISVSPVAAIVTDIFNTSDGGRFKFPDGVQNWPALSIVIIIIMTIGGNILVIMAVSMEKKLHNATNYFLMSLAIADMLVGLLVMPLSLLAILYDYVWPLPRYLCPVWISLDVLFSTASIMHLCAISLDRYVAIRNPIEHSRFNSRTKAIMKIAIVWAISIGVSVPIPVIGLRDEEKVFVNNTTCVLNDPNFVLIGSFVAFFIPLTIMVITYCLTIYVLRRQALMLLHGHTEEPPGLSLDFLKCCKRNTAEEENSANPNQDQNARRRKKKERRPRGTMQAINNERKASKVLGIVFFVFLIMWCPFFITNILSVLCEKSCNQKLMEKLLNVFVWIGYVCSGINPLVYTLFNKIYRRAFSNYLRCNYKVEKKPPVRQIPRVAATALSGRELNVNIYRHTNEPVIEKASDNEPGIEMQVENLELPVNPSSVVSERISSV
Method in brief: (§1)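 IP-One HTRF assay in CHO-K1 cells (human 5-HT2A, 5-HT2B) or HeLa-K1 cells (human 5-HT2C), seeded and grown 24 h at 37 °C. Test compound and/or 5-HT added in stimulation buffer, then 20 min at 37 °C before IP1 read-out. Data normalized to 5-HT maximal effect and fitted by nonlinear regression. Triplicates, mean ± SD.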

Rattus norvegicus [2] = assay: Antiobesity activity in Wistar rat assessed as reduction in food intake at 10 mg/kg, ip after 4 hrs relative to control; type: functional; parameters: scale not given: the % may be the effect or the level left
Method in brief: (§2)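 Male Wistar rats, 200−250 g, 10−12 weeks, food-deprived 16 h before refeeding. Test compound given ip in sterile saline. Sertraline, ketanserin (2 mg/kg) or 5-HT2C antagonist (3 mg/kg) was given ip 30 min before the test compound. Food and water intake measured 30, 60, 120 and 240 min after food presentation. Mean ± SEM, at least 8 rats per group.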

[3] = target: T2, 5-hydroxytryptamine receptor 2A (Homo sapiens, UniProt P28223); assay: Positive allosteric modulation of human 5-HT2A receptor expressed in CHO-K1 cells assessed as potentiation of 5-HT-induced inositol monophosphate release at 10 uM after 20 mins by HTRF assay; type: cell-based; method in brief: as §1
T2 sequence (P28223 whole entry): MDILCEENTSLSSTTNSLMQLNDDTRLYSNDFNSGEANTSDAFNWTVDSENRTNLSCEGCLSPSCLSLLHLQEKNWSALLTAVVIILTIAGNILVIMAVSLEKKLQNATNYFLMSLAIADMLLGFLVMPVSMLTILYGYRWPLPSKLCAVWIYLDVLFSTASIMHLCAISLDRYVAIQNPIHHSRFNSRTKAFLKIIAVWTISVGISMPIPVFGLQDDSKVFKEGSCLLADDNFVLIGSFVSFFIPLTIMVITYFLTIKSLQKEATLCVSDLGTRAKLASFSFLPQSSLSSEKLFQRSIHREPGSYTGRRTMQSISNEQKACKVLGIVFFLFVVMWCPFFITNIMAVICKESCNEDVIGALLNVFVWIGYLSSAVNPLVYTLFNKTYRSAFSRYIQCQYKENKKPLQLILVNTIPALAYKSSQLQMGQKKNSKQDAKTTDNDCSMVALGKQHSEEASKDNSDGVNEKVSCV

Rattus norvegicus [4] = assay: Antiobesity activity in Wistar rat assessed as reduction in food intake at 2 mg/kg, ip after 4 hrs; type: functional, organism-based
Method in brief: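 Male Wistar rats, 200−250 g, aged 10−12 weeks, food-deprived 16 h before refeeding. Compound given ip in sterile saline; food and water intake measured at 30, 60, 120 and 240 min after food presentation. Where used, antagonist (3 mg/kg, ip) or other pretreatments were injected 30 min before the compound. Mean ± SEM, at least eight rats per group.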

[5] = target: T1, 5-hydroxytryptamine receptor 2C (Homo sapiens); assay: Displacement of [3H]-clozapine from human 5-HT2C receptor expressed in human HeLa-K1 cell membranes at 10 uM after 60 mins relative to control
Method in brief: (§3)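 Membranes from 5-HT2C-HeLa cells with test compound (10 μM) in 50 mM Tris-HCl pH 7.4. Radioligands: [3H]mesulergine 4 nM, [3H]LSD 2 nM (15 μg protein each), [3H]clozapine 15 nM (20 μg), 60 min at 27 °C. [3H]5-HT 2 nM (60 μg), 180 min at 4 °C. Nonspecific binding with 10 μM mianserin. Filtered and washed, then counted. Triplicates, mean ± SD.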

Rattus norvegicus [6] = assay: Antiobesity activity in restricted food access Wistar rat model assessed as reduction in food intake at 2 mg/kg, ip administered 30 mins prior to food presentation measured after 4 hrs on every day for 7 days; type: functional, organism-based
Method in brief: (§4)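 Rats had food for 4 h/day. Once the feeding baseline was stable, compound (2 mg/kg ip) or vehicle was given 30 min before food presentation. Food and water intake read at the end of the 4 h period. Repeated on 7 consecutive days, with total intake and body weight tracked. Mean ± SEM, n ≥ 8.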

[7] = Ratio of drug level in brain to plasma in Wistar rat at 10 mg/kg, ip measured up to 6 hrs; type: ADME, organism-based; conditions: read-out: BPR
[8] = target: T1, 5-hydroxytryptamine receptor 2C (Homo sapiens); assay: Displacement of [3H]-5-HT from human 5-HT2C receptor expressed in human HeLa-K1 cell membranes at 10 uM after 180 mins relative to control; method in brief: as §3
Rattus norvegicus [9] = assay: Antiobesity activity in Wistar rat assessed as reduction in food intake at 1 mg/kg, ip after 4 hrs in presence of 5-HT2C antagonist SB-242084; type: functional, organism-based; method in brief: as §2
Rattus norvegicus [10] = assay: In vivo positive allosteric modulation of serotonin-induced feeding suppression in Wistar rat at 2 mg/kg, ip after 4 hrs in presence of 5 mg/kg selective serotonin reuptake inhibitor sertraline; type: functional, organism-based; method in brief: as §2
Rattus norvegicus [11] = assay: Antiobesity activity in continuous food access Wistar rat model assessed as reduction in food intake at 2 mg/kg, ip administered daily for 7 days; type: functional, organism-based
Method in brief: (§5)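 Wistar rats made obese on 60% fat diet (5.24 kcal/g) for 8 weeks. Free-feeding rats got a daily ip injection of compound (2 mg/kg) or vehicle for 7 days. Daily chow intake (kcal/kg body weight) and body weight gain (g) recorded. Mean ± SEM, n ≥ 8 per group.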

[12] = target: T2, 5-hydroxytryptamine receptor 2A; assay: Intrinsic agonist activity at human 5-HT2A receptor expressed in CHO-K1 cells assessed as induction of inositol monophosphate release at 10 uM after 20 mins by HTRF assay; type: cell-based; method in brief: as §1
Rattus norvegicus [13] = assay: Antiobesity activity in continuous food access Wistar rat model assessed as reduction in body weight at 2 mg/kg, ip administered daily for 7 days; type: functional, organism-based; method in brief: as §5
[14] = target: T3, 5-hydroxytryptamine receptor 2B (Homo sapiens, UniProt P41595); assay: Intrinsic agonist activity at human 5-HT2B receptor expressed in CHO-K1 cells assessed as induction of inositol monophosphate release at 10 uM after 20 mins by HTRF assay; type: cell-based; method in brief: as §1
T3 sequence (P41595 whole entry): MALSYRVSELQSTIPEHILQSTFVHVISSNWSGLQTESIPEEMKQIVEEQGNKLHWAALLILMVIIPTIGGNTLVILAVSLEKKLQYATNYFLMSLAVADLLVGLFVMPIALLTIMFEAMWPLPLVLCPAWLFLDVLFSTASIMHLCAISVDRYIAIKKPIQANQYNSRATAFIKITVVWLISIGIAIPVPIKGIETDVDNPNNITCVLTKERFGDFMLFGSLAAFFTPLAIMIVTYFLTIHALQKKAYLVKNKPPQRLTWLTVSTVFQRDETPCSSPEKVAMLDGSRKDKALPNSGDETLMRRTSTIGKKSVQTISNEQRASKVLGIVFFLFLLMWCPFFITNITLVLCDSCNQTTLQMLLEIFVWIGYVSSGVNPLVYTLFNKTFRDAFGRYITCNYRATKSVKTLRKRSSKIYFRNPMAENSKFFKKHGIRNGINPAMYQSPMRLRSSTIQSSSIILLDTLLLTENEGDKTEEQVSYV

[15] = target: T1, 5-hydroxytryptamine receptor 2C (Homo sapiens); assay: Intrinsic agonist activity at human 5-HT2C receptor expressed in human HeLa-K1 cells assessed as induction of inositol monophosphate release after 20 mins by HTRF assay; type: functional, cell-based; method in brief: as §1
[16] = target: T4, 5-hydroxytryptamine receptor 2C (Homo sapiens, UniProt P28335); assay: (§6) Positive allosteric modulation of human 5-HT2C receptor expressed in human HeLa-K1 cells assessed as potentiation of 5-HT-induced inositol monophosphate release after 20 mins by HTRF assay; type: functional, cell-based; method in brief: as §1
T4 sequence (P28335 whole entry): T1 sequence (whole entry)

[17] = target: T1, 5-hydroxytryptamine receptor 2C (Homo sapiens); assay: as §6; type: functional, cell-based; method in brief: as §1
[18] = target: T3, 5-hydroxytryptamine receptor 2B; assay: Positive allosteric modulation of human 5-HT2B receptor expressed in CHO-K1 cells assessed as potentiation of 5-HT-induced inositol monophosphate release at 10 uM after 20 mins by HTRF assay; type: cell-based; method in brief: as §1
[19] = target: T1, 5-hydroxytryptamine receptor 2C (Homo sapiens); assay: Positive allosteric modulation of human 5-HT2C receptor expressed in human HeLa-K1 cells assessed as potentiation of 5-HT-induced inositol monophosphate release at 1 uM after 20 mins by HTRF assay relative to control; type: functional, cell-based
Rattus norvegicus [20] = assay: In vivo positive allosteric modulation of serotonin-induced feeding suppression in Wistar rat at 0.5 mg/kg, ip after 4 hrs in presence of 2 mg/kg selective serotonin reuptake inhibitor sertraline; type: functional, organism-based; method in brief: as §2
Rattus norvegicus [21] = assay: Toxicity in Wistar rat assessed as induction of hypolocomotion at 0.5 to 2 mg/kg, ip after 30 mins by elevated plus maze test; type: organism-based; conditions: in vivo, 0.5 h
Method in brief: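 Maze-naive rats handled for 7 days. Placed in the centre facing an open arm 30 min after ip dosing. Open-arm entries and % time in open arms scored over 5 min. No retesting.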

Rattus norvegicus [22] = assay: Toxicity in Wistar rat assessed as induction of hypolocomotion at 2 mg/kg, ip after 30 mins by open field test; type: organism-based; conditions: in vivo, 0.5 h
Method in brief: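 Rats handled for 7 days before testing. Tested 30 min after ip dosing (2 mg/kg), placed in the centre of the open field. Distance walked was recorded automatically over 10 min. No retesting.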

Rattus norvegicus [23] = assay: Antiobesity activity in restricted food access Wistar rat model assessed as reduction in body weight at 2 mg/kg, ip administered 30 mins prior to food presentation measured after 4 hrs on every day for 7 days; type: functional, organism-based; method in brief: as §4
Rattus norvegicus [24] = assay: Toxicity in Wistar rat assessed as induction of malaise at 2 mg/kg, ip measured 30 mins for 2 days by conditioned taste aversion test; type: organism-based; conditions: in vivo
Method in brief: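 Rats water-deprived 24 h, then trained to drink from a graded bottle in 30 min sessions for 4 days. On day 5, 0.1% saccharin replaced water, and 30 min later rats got ip vehicle, compound (2 mg/kg) or LiCl (0.4 M, 7.5 mL/kg). Water intake was recorded over 30 min on the next 2 days, then a water or saccharin choice was measured.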

[25] = target: T1, 5-hydroxytryptamine receptor 2C (Homo sapiens); assay: Displacement of [3H]-LSD from human 5-HT2C receptor expressed in human HeLa-K1 cell membranes at 10 uM after 60 mins relative to control; method in brief: as §3
[26] = target: T1, 5-hydroxytryptamine receptor 2C (Homo sapiens); assay: Displacement of [3H]-LSD from human 5-HT2C receptor expressed in human HeLa-K1 cell membranes at 1 uM after 60 mins relative to control
[27] = target: T1, 5-hydroxytryptamine receptor 2C (Homo sapiens); assay: Displacement of [3H]-mesulergine from human 5-HT2C receptor expressed in human HeLa-K1 cell membranes at 10 uM after 60 mins relative to control; method in brief: as §3
Rattus norvegicus [28] = assay: Antiobesity activity in Wistar rat assessed as reduction in food intake at 2 mg/kg, ip after 4 hrs in presence of 5-HT2A antagonist ketanserin; type: functional, organism-based; method in brief: as §2

Activity [1]: 0%
Structure (SMILES): c1ccc(Cn2cc(CNc3cnccn3)c3ccccc32)cc1

Activity [1]: 7%
Structure (SMILES): Cc1ccccc1Cn1cc(CNc2cccnc2)c2ccccc21

Activity [1]: 9%
Structure (SMILES): FC(F)(F)c1ccccc1Cn1cc(CNc2cccnc2)c2ccccc21

Activity [1]: 26%
Structure (SMILES): Clc1cccc(Cn2cc(CNc3cccnc3)c3ccccc32)c1

Activity [1]: 7%
Structure (SMILES): N#Cc1ccc(Cn2cc(CNc3cccnc3)c3ccccc32)cc1

Activity [1]: 6%
Structure (SMILES): COc1ccc(Cn2cc(CNc3cccnc3)c3ccccc32)cc1

Activity [1]: 13%
Structure (SMILES): Clc1ccc(Cn2cc(CNc3cccnc3)c3ccccc32)cc1

Activity [1]: 0%
Structure (SMILES): COc1ccccc1Cn1cc(CNc2cccnc2)c2ccccc21

Activity [1]: 9%
Structure (SMILES): c1ccc(Cn2cc(CNc3cccnn3)c3ccccc32)cc1

Activity [1]: 22%
Structure (SMILES): N#Cc1cccc(Cn2cc(CNc3cccnc3)c3ccccc32)c1

Activity [1]: 27%
Structure (SMILES): Cc1cccc(Cn2cc(CNc3cccnc3)c3ccccc32)c1

Activity [3]: Not Active | inhibition [5]: 36% | Kp at 6 h [7]: 3.8 | inhibition [8]: 37% | Activity [1]: 35% | Activity [12]: Not Active | Activity [14]: Not Active | Activity [15]: inactive | pEC50 [16]: 7.80 | Activity [17]: Dose-dependent effect | Activity [18]: Not Active | Activity [19]: 28% | inhibition [25]: 67% | inhibition [26]: 21% | inhibition [27]: 26%
Structure (SMILES): c1ccc(Cn2cc(CNc3cccnc3)c3ccccc32)cc1
Activity (Rattus norvegicus [2]): 50% | Activity (Rattus norvegicus [4]): Active | Activity (Rattus norvegicus [6]): Active | Activity (Rattus norvegicus [9]): Active | Activity (Rattus norvegicus [10]): Active | Activity (Rattus norvegicus [11]): Active | Activity (Rattus norvegicus [13]): Active | Activity (Rattus norvegicus [20]): Active | Activity (Rattus norvegicus [21]): Toxic | Activity (Rattus norvegicus [22]): Toxic | Activity (Rattus norvegicus [23]): Active | Activity (Rattus norvegicus [24]): Non-Toxic | Activity (Rattus norvegicus [28]): Active

Activity [1]: 0%
Structure (SMILES): c1ccc(Cn2cc(CNc3ccncn3)c3ccccc32)cc1

Activity [1]: 7%
Structure (SMILES): Brc1cccc(Cn2cc(CNc3cccnc3)c3ccccc32)c1

Activity [1]: 0%
Structure (SMILES): c1ccc(Cn2cc(CNc3ncccn3)c3ccccc32)cc1

Activity [1]: 6%
Structure (SMILES): Brc1ccc(Cn2cc(CNc3cccnc3)c3ccccc32)cc1

Activity [1]: 25%
Structure (SMILES): c1cncc(Cn2cc(CNc3cccnc3)c3ccccc32)c1

Activity [1]: 9%
Structure (SMILES): Fc1ccc(Cn2cc(CNc3cccnc3)c3ccccc32)cc1

Activity [1]: 9%
Structure (SMILES): c1cncc(NCc2cn(Cc3ccncc3)c3ccccc23)c1
